# CYP2C19 act: human CYP2C19 activators, primary screen, biochemical, luminescence; 96,000 tested, under 10 active; activation factor at 5 µM; recombinant CYP2C19, luciferin-H EGE luminescence; hits give high values; 0 = fully inhibited enzyme, 1 = untreated enzyme;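 active = activation factor of at least 2 at 5 µM in the primary screen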;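 also: 0 = wells with 2.5 mM tranylcypromine and 1 = vehicle-only wells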
# CYP2C9 inhib: blockers of cytochrome P450 2C9 activity – biochemical, luminescence, ADME assay, primary screen; CYP2C9 Supersomes, luciferin-H conversion; inhibition, % at 5 µM; actives 20% (n = 96,000);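 active = blocking of liver enzyme CYP2C9 beyond about 50% at 5 µM, limit read from the data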
# Target sequence (P11712 whole entry, looked up): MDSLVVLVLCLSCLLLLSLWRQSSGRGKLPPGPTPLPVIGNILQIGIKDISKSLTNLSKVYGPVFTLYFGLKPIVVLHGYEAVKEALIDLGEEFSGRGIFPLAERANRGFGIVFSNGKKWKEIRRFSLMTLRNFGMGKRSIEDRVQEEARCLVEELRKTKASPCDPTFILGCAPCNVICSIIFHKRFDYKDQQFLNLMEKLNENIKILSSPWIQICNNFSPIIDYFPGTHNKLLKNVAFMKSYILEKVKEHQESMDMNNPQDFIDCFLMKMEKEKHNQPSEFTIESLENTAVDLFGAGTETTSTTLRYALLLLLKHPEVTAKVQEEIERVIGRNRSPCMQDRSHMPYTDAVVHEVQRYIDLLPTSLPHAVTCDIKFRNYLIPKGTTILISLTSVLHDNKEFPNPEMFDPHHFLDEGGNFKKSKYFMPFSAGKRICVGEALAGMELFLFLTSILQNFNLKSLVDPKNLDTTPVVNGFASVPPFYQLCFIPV
# CYP2C19 inhib: blockers of cytochrome P450 2C19 activity – biochemical, luminescence, ADME assay, primary screen; actives 21% (n = 96,000); AID 778, 2007; inhibition, % at 5 µM; P33261; CYP2C19 Supersomes, luciferin-H EGE luminescence, 30 min;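 active = CYP2C19 inhibition above a set limit at 5 µM in the primary screen, cut at about 50% in these data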;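 also: plate controls were negative control wells for no effect and 2.5 mM tranylcypromine positive control for full effect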
# E coli WT exp: growth inhibitors of wild-type E. coli, primary screen, strain BW25113, expanded library, OD600. OD600 absorbance. AID 710, 2007. actives 0.15% (n = 98,000). growth inhibition, % at 100 µM;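 active = growth inhibition above about 50% at one test dose, limit read from the data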;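 also: growth measured after 20 h incubation at 37 °C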
# Ecoli tolC: growth inhibitors of E. coli tolC mutant, primary screen, strain BW25113 ΔtolC::kan, 384-well | OD615 | growth inhibition, % at 10 µM (by protocol) | actives 2.2% (n = 65,000) | AID 573, 2007;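 active = growth inhibition at or above a cutoff equal to the mean over every tested compound plus 3 SD, cut at about 60% in these data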;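 also: growth measured after 20 h incubation at 37 °C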
#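 Test system: tolC-deleted E. coli BW25113; medium: LB with kanamycin 50 µg/mL; compound: single-point testing at 10 µM; incubation: 20 h compound exposure of bacteria at 37 °C; signal: OD at 615 nm; evaluation: growth inhibition in percent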
# CYP2C9 act: human CYP2C9 activators, primary screen, biochemical, luminescence; actives 1.4% (n = 96,000); activation factor at 5 µM; AID 1024, 2008; Cytochrome P450 2C9 (Homo sapiens), P11712; recombinant CYP2C9, luciferin-H conversion; hits give high values; factor 1 = untreated enzyme, 0 = blocked;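 active = activation factor of 2 or more for CYP2C9 at a 5 µM dose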;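 also: 0 = sulfaphenazole-blocked wells and 1 = vehicle-only wells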
# Starred values were filed as active, the others as inactive; . = no result given. In the library only some 29% were active in any assay of this set; here they are far more common.
SMILES,CYP2C19 act,CYP2C9 inhib,CYP2C19 inhib,E coli WT exp,Ecoli tolC,CYP2C9 act
Cc1cc2c(c(=O)o1)C(C(C)C)C(C#N)=C(N)O2 (stereo unspecified),0.4,0,57*,-1,-30,1
O=C1CCC(=O)N1CNc1ccccn1,1.1,-18,-12,-6,3,1.2
CS(=O)(=O)N1CCN(c2nnc(-c3ccccc3)c3ccccc23)CC1,0.7,14,32,1,13,0.9
COCC(=O)Nc1sc2c(c1C(=O)OC)CCCC2,.,.,.,-13,24,.
CC(C)C(=O)N(c1ccc2oc(=O)sc2c1)S(=O)(=O)c1ccccc1,0.9,3,7,0,.,1
NC(=O)C(c1ccccc1)c1ncc(C(F)(F)F)cc1Cl (stereo unspecified),0.8,30,18,2,.,0.7
O=c1[nH]c(C2CCCN(S(=O)(=O)c3ccccc3)C2)nc2c1nnn2Cc1ccccc1 (stereo unspecified),0.6,81*,44,6,24,0.2
O=S(=O)(Cc1ccccc1)NCC1CCCO1 (stereo unspecified),0.9,-8,8,4,-10,1.1
Cc1nn(CC(=O)Nc2nnc(CC(=O)N3CCCC3)s2)c(=O)c2ccccc12,1.2,-18,-18,.,-1,1.2
O=S(=O)(NCCc1ccccc1)c1cccc(S(=O)(=O)N2CCOCC2)c1,0.1,61*,89*,-2,4,0.4
O=C1Nc2ccc(S(=O)(=O)NCc3ccco3)c3cccc1c23,.,.,.,.,0,.
COc1ccccc1N1CCN(Cc2cc(Br)c(O)c3ncccc23)CC1,1.1,-11,-5,23,43,1.1
CC(C)C[C@H](NC(=O)OC(C)(C)C)c1nnc(SCc2cccc(F)c2)o1,0.7,8,35,-4,73*,0.9
CN(Cc1ccccc1)c1nc2c(c(=O)n(C)c(=O)n2C)n1CCCc1ccccc1,0.1,97*,88*,-16,100*,0
O=c1c2ccccc2nc(SCc2nnc(-c3ccccc3Br)o2)n1Cc1ccco1,0.2,94*,76*,-17,29,0.1
COc1ccc(OC)c(-n2nnnc2SCC(=O)Nc2nc(C)c(C)s2)c1,0.7,7,31,-20,6,0.9
O=C(NCc1ccc2c(c1)OCO2)Oc1ccccc1,0.3,13,74*,8,-3,0.9
CCCCOC1(c2ccccc2)OC(=O)c2ccccc21 (stereo unspecified),0.4,61*,55*,6,.,0.4
CCOC(=O)C1=C(c2ccccc2)NC(=O)NC1c1ccc(N(C)C)cc1 (stereo unspecified),0.2,9,80*,.,10,0.9
O=C(Oc1ccccc1Cl)c1ccc(-n2cncn2)nc1,0.1,78*,93*,-1,.,0.2
CCCCC(CC)CNC(=O)c1cccs1 (stereo unspecified),0.1,91*,88*,15,24,0.1
CCCCc1ccc(NC(=O)CC(C)=O)cc1,0.9,-1,14,7,-3,1
O=C(Cn1cnc2c(nnn2Cc2ccc(F)cc2)c1=O)NCc1ccco1,.,.,.,0,8,.
N#CC(C#N)=CC1=C2OC(c3ccccc3)=CC(c3ccccc3)=C2CCC1,0.6,79*,40,-50,.,0.2
COc1ccc(NC(=O)CN2CCC3(O)CCCCC3C2c2ccccc2OC)cc1 (stereo unspecified),0.3,91*,74*,5,6,0.1
SMILES,CYP2C19 act,CYP2C9 inhib,CYP2C19 inhib,E coli WT exp,Ecoli tolC,CYP2C9 act
O=S(=O)(Nc1nc2c(s1)CCCC2)c1ccc2ccccc2c1,0.8,4,16,4,.,1
C=CCn1c(=NC(=O)C2CCCCC2)sc2cc(NC(C)=O)ccc21,0.8,68*,15,-2,.,0.3
CCn1c(N2CCN(CC(=O)c3c(C)n(C)c4ccccc34)CC2)nc2c1c(=O)[nH]c(=O)n2C,0.6,46,39,-4,-18,0.5
CCC(C)(C)NC(=O)CN(C(=O)c1snc(C(N)=O)c1N)c1ccc2c(c1)OCO2,0.6,57*,38,3,15,0.4
COc1cc(NS(=O)(=O)c2ccc(NC(=O)NC3CCCCC3)cc2)nc(OC)n1,1.1,8,-7,-1,48,0.9
OC1(c2cccc(C(F)(F)F)c2)CCN(c2ncnc3c2[nH]c2ccccc23)CC1,.,.,.,0,0,.

# Screens: PubChem BioAssay, several laboratories
